PubChem BioAssay
Records with an inconclusive call do not appear.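 The calls were made as follows, unless noted: active = viability increase at or above a cutoff of the median across tested compounds plus 3 SD (cut at about 8.5% in these data, passing the limit was not always enough); inconclusive = some gains above the cutoff, reason not given; inactive = the rest.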

Experiments:
[1] = OD615 S. cerevisiae growth inhibition, permissive medium, pilot counter-assay, permissive growth control for S. cerevisiae lifespan shortening project (AID 705;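 active = growth inhibition above 25% in both replicates, a cutoff set 3 SD above the mean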); conditions: OD615, 24 h, at 10 µM, stronger effect = higher value
Summary of the method: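 System – S. cerevisiae with engineered DeaD lifespan system · Buffer or medium – SC raffinose/galactose permissive medium · Schedule – cells pre-grown 4 h, then 24 h compound exposure, 30 °C humidified · Technique – culture turbidity as optical density at 615 nm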

[2] = Restrictive medium S. cerevisiae growth inhibition, OD615, pilot screen of yeast lifespan reduction project, restrictive growth control (AID 706;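 active = growth inhibition above a set limit, 3 SD over mean compound inhibition, in both replicates, cut at about 43% in these data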;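 also: modified DeaD lifespan yeast strain shifted to restrictive glucose medium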); conditions: OD615, 48 h, at 10 µM, stronger effect = higher value
Summary of the method: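 Material: engineered S. cerevisiae DeaD strain / Medium: glucose-based CSMM-D restrictive medium / Compound: single dose of 10 µM compound final, 0.25% DMSO / Timing: 4 h pre-incubation, 48 h exposure at 30 °C / Technique: OD615 absorbance reading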

[3] = viability gain of MRP-1-high H69AR cells under doxorubicin, pilot screen, MRP-1 activator project, CellTiter-Glo, duplicate (AID 807); conditions: H69AR viability with doxorubicin, CellTiter-Glo luminescence; at 10 µM; stronger effect = higher value;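 also: compound pretreatment 18-22 h then 72 h combined with doxorubicin; 0% = doxorubicin alone and 100% = vehicle without doxorubicin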
[4] = growth suppression of beta-catenin knockout HCT116, pilot screen, human colon tumor cells (AID 823;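 active = cell viability at or below a set limit in both duplicate runs, the limit being the all-compound median minus 4 SD, cut at about 23% in these data, passing the limit was not always enough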;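 also: 0% = wells killed by 20 µM Hyamine and 100% = untreated DMSO cell wells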); conditions: CellTiter-Glo, 60 h, at 10 µM, stronger effect = lower value
[5] = growth suppression of PTEN-deleted HCT116, pilot screen, cell-based, HCT116 clonal line, CellTiter-Glo (AID 824;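 active = viability at or below 27.92% in each of two runs, the all-compound median minus 4 SD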;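 also: 0% = 20 µM Hyamine control and 100% = vehicle cell control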); conditions: 60 h, at 10 µM, stronger effect = lower value
[6] = inhibitors of the yeast RAM network, pilot screen, dse1pr::URA3 reporter, 5-FOA selection (AID 869;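 active = inhibition over a set limit, the all-compound mean plus 3 SD, in both replicate runs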;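 also: 0% = DMSO wells with no growth and 100% = 10 µM 1-NA-PP1 with full growth; RAM network block rescues cells from 5-FOA so hits raise OD615 growth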); conditions: S. cerevisiae dse1pr::URA3 5-FOA growth, OD615, 2 d; at 10 µM; stronger effect = higher value; strain carries analog-sensitive mutant Cbk1 kinase
[7] = RAM signaling pathway blockade in yeast – S. cerevisiae, Pdr1DBD-CYC8 efflux-inhibited sensitized strain, primary screen (AID 1298;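 active = RAM network inhibition above 8.4% in each of two replicates, 3 SD over the compound average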;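 also: 0% = DMSO untreated cells without growth and 100% = 10 µM 1-NA-PP1 full growth; higher means more yeast growth rescued from 5-FOA killing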); conditions: S. cerevisiae cbk1-as DSE1-URA3 strain, 5-FOA growth OD615, 2 d; at 50 µM; stronger effect = higher value

COc1ccc(C(=O)N2CCN(S(=O)(=O)c3ccc(C)cc3C)CC2)cc1OC
inactive: growth inhibition [1] -11.3% | growth inhibition [2] -13.3% | viability increase [3] 0.12% | viability [4] 93.2% | viability [5] 90.3% | inhibition [6] 1.12% | RAM network inhibition [7] 2.18%

COCC(=O)Nc1cc(=O)n(C)c(=O)n1C
inactive: growth inhibition [1] -4.37% | growth inhibition [2] -24.4% | viability increase [3] -1.62% | viability [4] 100% | viability [5] 94.4% | inhibition [6] 1.73% | RAM network inhibition [7] -0.05%

CCOC(=O)C1=C2N(C)c3ccccc3N2CCC1=O
inactive: growth inhibition [1] 8.71% | growth inhibition [2] 4.85% | viability increase [3] -3.21% | viability [4] 97.5% | viability [5] 93.8% | inhibition [6] 1.9% | RAM network inhibition [7] -0.41%

CCC(CO)Nc1ncnc2c1cnn2-c1ccc(OC)cc1 (configuration not stated)
inactive: growth inhibition [1] -7.48% | growth inhibition [2] -7.47% | viability increase [3] 0.37% | viability [4] 104% | viability [5] 101% | inhibition [6] 2.01% | RAM network inhibition [7] -1.98%

CCCSC1=C(C#N)C(c2ccc(O)c(OC)c2)CC(=O)N1 (configuration not stated)
inactive: growth inhibition [1] -14.9% | growth inhibition [2] -22.5% | viability increase [3] -2.92% | viability [4] 104% | viability [5] 101% | inhibition [6] 1.66% | RAM network inhibition [7] 1.36%

O=C(CN1C(=O)CCC1=O)Nc1nc(-c2ccccn2)cs1
inactive: growth inhibition [1] -5.94% | growth inhibition [2] -9.21% | viability increase [3] -0.35% | viability [4] 106% | viability [5] 101% | inhibition [6] 0.045% | RAM network inhibition [7] 3.42%

CC(C)c1nnc(NC(=O)CN2C(=O)c3ccccc3C2=O)s1
inactive: growth inhibition [1] -5.71% | growth inhibition [2] -6.92% | viability increase [3] -1.95% | viability [4] 96.3% | viability [5] 89.1% | inhibition [6] 1.61% | RAM network inhibition [7] 3.84%

O=C(c1ccccc1F)N1CCN(S(=O)(=O)c2ccc3c(c2)OCCO3)CC1
inactive: growth inhibition [1] -6.31% | growth inhibition [2] 3.28% | viability increase [3] -5.24% | viability [4] 90.5% | viability [5] 91.3% | inhibition [6] 3.16% | RAM network inhibition [7] 2.93%

O=C(Nc1nccs1)c1cc(S(=O)(=O)N2CCOCC2)ccc1Cl
inactive: growth inhibition [1] -0.79% | growth inhibition [2] -2.65% | viability increase [3] -3.96% | viability [4] 97.8% | viability [5] 91% | inhibition [6] 1.35% | RAM network inhibition [7] 4.18%

COc1ccc(C(=O)Nc2ccc3oc(-c4cccc(F)c4)nc3c2)cc1OC
inactive: growth inhibition [1] -9.88% | growth inhibition [2] -5.71% | viability increase [3] -2.46% | viability [4] 95.1% | viability [5] 90.3% | inhibition [6] 3.53% | RAM network inhibition [7] 3.33%

Cc1cccc(CCNC(=O)c2nnc(Cc3ccc(Cl)cc3)o2)c1
inactive: growth inhibition [1] -3.04% | growth inhibition [2] 1.66% | viability increase [3] 0.18% | viability [4] 102% | viability [5] 95.5% | inhibition [6] 1.27% | RAM network inhibition [7] 6.94%

C=CCOC(=O)COc1ccc2c(C)c(C)c(=O)oc2c1
inactive: growth inhibition [1] -17.9% | growth inhibition [2] -6.88% | viability increase [3] 0.26% | viability [4] 96.6% | viability [5] 95.9% | inhibition [6] 0.765% | RAM network inhibition [7] 4.38%

Cc1ccc(S(=O)(=O)N2CCC(C(=O)N[C@@H](C)C(=O)NC3CCCCC3)CC2)cc1
inactive: growth inhibition [1] -10.2% | growth inhibition [2] -17.1% | viability increase [3] 3.71% | viability [4] 97.7% | viability [5] 99.8% | inhibition [6] 2.49% | RAM network inhibition [7] 4.41%

CCCC(=N)C1=C(O)CC(CC(C)SCC)CC1=O (configuration not stated)
inactive: growth inhibition [1] -5.42% | growth inhibition [2] 5.29% | viability increase [3] -1.06% | viability [4] 97.5% | viability [5] 103% | inhibition [6] 0.49% | RAM network inhibition [7] -1.1%

COc1ccc(CC2CCOC2=O)cc1 (configuration not stated)
inactive: growth inhibition [1] -10.7% | growth inhibition [2] -8.8% | viability increase [3] 0.08% | viability [4] 98% | viability [5] 93.9% | inhibition [6] 1.93% | RAM network inhibition [7] -0.09%

CCCCCn1c(SC(C)C(C)=O)nc2c1c(=O)[nH]c(=O)n2C (configuration not stated)
inactive: growth inhibition [1] -25.6% | growth inhibition [2] -33.8% | viability increase [3] -0.88% | viability [4] 94.4% | viability [5] 88% | inhibition [6] 2.36% | RAM network inhibition [7] 2.16%

O=c1[nH]c2ccccc2n1Cc1ccc(F)cc1
inactive: growth inhibition [1] -5.88% | growth inhibition [2] -4.46% | viability increase [3] 1.93% | viability [4] 96.6% | viability [5] 92.4% | inhibition [6] 1.71% | RAM network inhibition [7] -0.05%

O=C(O)Cn1ncc2c1-c1ccoc1CC2
inactive: growth inhibition [1] -0.31% | growth inhibition [2] 2.4% | viability increase [3] -0.14% | viability [4] 106% | viability [5] 96.6% | inhibition [6] 2.17% | RAM network inhibition [7] 0.47%

O=C(c1ccc2c(c1)C(=O)N(Cc1ccco1)C2O)N1CCOCC1 (configuration not stated)
inactive: growth inhibition [1] 1% | growth inhibition [2] -5.05% | viability increase [3] -2.58% | viability [4] 109% | viability [5] 98.3% | inhibition [6] 2.12% | RAM network inhibition [7] 1.94%

COc1cc(NC(=O)c2cc3c(=O)n(C)c4ccccc4c3n2C)cc(OC)c1OC
inactive: growth inhibition [1] 1.8% | growth inhibition [2] 7.94% | viability increase [3] -3.3% | viability [4] 106% | viability [5] 95.7% | inhibition [6] 3.3% | RAM network inhibition [7] 5.77%

CCCN1C(=O)c2cc(C(=O)NC3CCCC3)ccc2C1O (configuration not stated)
inactive: growth inhibition [1] -10.3% | growth inhibition [2] -1.61% | viability increase [3] -2.46% | viability [4] 103% | viability [5] 95.5% | inhibition [6] 0.125% | RAM network inhibition [7] 9.43%

Cn1c(NCc2ccccc2Cl)nc2ccccc21
inactive: growth inhibition [1] -5.4% | growth inhibition [2] -11.6% | viability increase [3] 0.98% | viability [4] 97.5% | viability [5] 92.8% | inhibition [6] 0.3% | RAM network inhibition [7] 1.78%

COc1ccc(S(=O)(=O)Cc2ccc(C(=O)NCc3ccc(F)cc3)o2)cc1
inactive: growth inhibition [1] -13.6% | growth inhibition [2] -14.1% | viability increase [3] -0.39% | viability [4] 92.2% | viability [5] 87.5% | inhibition [6] 0.735% | RAM network inhibition [7] 2.4%

CCOC(=O)N1CCC(Nc2c(OCC)c(=O)c2=O)CC1
inactive: growth inhibition [1] -10.2% | growth inhibition [2] 10.1% | viability increase [3] -0.57% | viability [4] 102% | viability [5] 96.4% | inhibition [6] 1.31% | RAM network inhibition [7] 5.22%

CCN(c1ccccc1)c1cc(C)nc2ncnn12
inactive: growth inhibition [1] -18% | growth inhibition [2] -1.56% | viability increase [3] -3.24% | viability [4] 96.7% | viability [5] 94.9% | inhibition [6] 1.6% | RAM network inhibition [7] 4.57%

Cn1cc(SCC(=O)NCc2ccc3c(c2)OCO3)c2ccccc21
inactive: growth inhibition [1] 4.09% | growth inhibition [2] -1.53% | viability increase [3] -4.24% | viability [4] 98.3% | viability [5] 95.1% | inhibition [6] 1.17% | RAM network inhibition [7] 4.4%

COc1ccccc1Nc1cc(C(=O)NCCCN2CCOCC2)c2ccccc2n1
inactive: growth inhibition [1] -7.99% | growth inhibition [2] -0.795% | viability increase [3] -3.47% | viability [4] 89.1% | viability [5] 91.4% | inhibition [6] 0.455% | RAM network inhibition [7] 0.58%

C=CCn1c(SCC(=O)Nc2cc(C)nn2-c2ccccc2)nnc1C1CCCCC1
inactive: growth inhibition [1] -7.09% | growth inhibition [2] -6.5% | viability increase [3] -1.14% | viability [4] 90.8% | viability [5] 94.3% | inhibition [6] 0.165% | RAM network inhibition [7] 3.38%

C=C(C)CSc1nnc(-c2cc(OC)c(OC)c(OC)c2)n1N
inactive: growth inhibition [1] 8.03% | growth inhibition [2] 7.75% | viability increase [3] -1.01% | viability [4] 95.2% | viability [5] 97.8% | inhibition [6] 0.94% | RAM network inhibition [7] 4%

COc1cccc(N2CCN(C(=O)CN(C)S(=O)(=O)c3ccc4c(c3)CCC(=O)N4)CC2)c1
inactive: growth inhibition [1] -2.86% | growth inhibition [2] -13.8% | viability increase [3] -2.87% | viability [4] 87.6% | viability [5] 85.5% | inhibition [6] 0.59% | RAM network inhibition [7] 7.09%

COc1cc(C2N(c3ccccc3)CCN2c2ccccc2)ccc1OC(C)=O
inactive: growth inhibition [1] -18.8% | growth inhibition [2] -13.6% | viability increase [3] 0.59% | viability [4] 96.3% | viability [5] 94.5% | inhibition [6] 0.44% | RAM network inhibition [7] 2.35%

Cn1c2ccc(CC(=O)O)cc2c2cc(CC(=O)O)ccc21
inactive: growth inhibition [1] 1.85% | growth inhibition [2] -12.4% | viability increase [3] -3.54% | viability [4] 96.8% | viability [5] 89.7% | inhibition [6] 1.1% | RAM network inhibition [7] 0.98%

CCOC(=O)N1CCN(C(=O)CN(c2ccc(Oc3ccccc3)cc2)S(C)(=O)=O)CC1
inactive: growth inhibition [1] -5.22% | growth inhibition [2] -15.6% | viability increase [3] -2% | viability [4] 75.2% | viability [5] 66.2% | inhibition [6] 0.265% | RAM network inhibition [7] 2.44%

CC1CCN(S(=O)(=O)c2ccc(NC(=O)c3cccs3)cc2)CC1
inactive: growth inhibition [1] -0.77% | growth inhibition [2] 5.38% | viability increase [3] -5.18% | viability [4] 85.5% | viability [5] 75.8% | inhibition [6] 0.115% | RAM network inhibition [7] 3.83%

[O-]/[N+](=C/c1cccnc1)c1ccc(Br)cc1
inactive: growth inhibition [1] -11.4% | growth inhibition [2] -4.11% | viability increase [3] -4.72% | viability [4] 93.8% | viability [5] 94% | inhibition [6] 2.69% | RAM network inhibition [7] 8.64%

CCC(C)NC(=O)CS(=O)Cc1nc(-c2ccccc2C)oc1C (configuration not stated)
inactive: growth inhibition [1] 1.69% | growth inhibition [2] 12.7% | viability increase [3] -2.38% | viability [4] 96.1% | viability [5] 95.2% | inhibition [6] 1.9% | RAM network inhibition [7] 9.39%
